Values after ≈ are worked out from the molar mass of the structure shown.
Columns and labels:
Type in all cases: functional
[1] = test system: Pseudomonas aeruginosa; test: In vitro antibacterial activity measured as minimum inhibitory concentration was evaluated on Pseudomonas aeruginosa ATCC 10145 (Pa).; conditions: Pseudomonas aeruginosa, ATCC 10145; read-out: MIC
How it was run: (§1)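 Serial 2-fold agar dilution in Mueller Hinton medium, run side by side with reference quinolones. Inoculum 10^5 cfu/mL; compound range 0.007–16 µg/mL.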

[2] = test system: Staphylococcus epidermidis; test: In vitro antibacterial activity measured as minimum inhibitory concentration was evaluated on Staphylococcus epidermidis ATCC 155-1 (Se).; conditions: Staphylococcus epidermidis, ATCC 155-1; read-out: MIC; how it was run: as §1
[3] = test system: Enterobacter cloacae; test: In vitro antibacterial activity measured as minimum inhibitory concentration, was evaluated on Enterobacter cloacae ATCC 23355 (Ecl).; conditions: Enterobacter cloacae, ATCC 23355; read-out: MIC
[4] = test system: Staphylococcus aureus; test: In vitro antibacterial activity measured as minimum inhibitory concentration was evaluated on Staphylococcus aureus ATCC 25178 (Sa).; conditions: Staphylococcus aureus, ATCC 25178; read-out: MIC; how it was run: as §1
[5] = test system: Klebsiella pneumoniae; test: In vitro antibacterial activity measured as minimum inhibitory concentration was evaluated on klebsiella pneumoniae ATCC 10031 (Kp).; conditions: Klebsiella pneumoniae, ATCC 10031; read-out: MIC
How it was run: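 Serial 2-fold agar dilution in Mueller Hinton medium, run side by side with reference quinolones.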

[6] = test system: Bacillus subtilis; test: In vitro antibacterial activity measured as minimum inhibitory concentration was evaluated on Bacillus subtilis ATCC 6633(Bs).; conditions: Bacillus subtilis, ATCC 6633; read-out: MIC; how it was run: as §1
[7] = test system: Bacillus cereus; test: In vitro antibacterial activity measured as minimum inhibitory concentration was evaluated on Bacillus cereus ATCC 11778 (Bc).; conditions: Bacillus cereus, ATCC 11778; read-out: MIC; how it was run: as §1
[8] = test system: Escherichia coli; test: In vitro antibacterial activity measured as minimum inhibitory concentration, was evaluated on Escherichia coli ATCC 23559(Ec).; conditions: Escherichia coli, ATCC 23559; read-out: MIC; how it was run: as §1
[9] = test system: Morganella morganii; test: In vitro antibacterial activity measured as minimum inhibitory concentration was evaluated on morganella morganii ATCC 8019 (Mm).; conditions: Morganella morganii, ATCC 8019; read-out: MIC; how it was run: as §1
[10] = test system: Proteus vulgaris; test: In vitro antibacterial activity measured as minimum inhibitory concentration was evaluated on proteus vulgaris ATCC 8427 (Pv).; conditions: Proteus vulgaris, ATCC 8427; read-out: MIC; how it was run: as §1
[11] = test system: Enterococcus faecalis; test: In vitro antibacterial activity measured as minimum inhibitory concentration was evaluated on Streptococcus faecalis ATCC 10541 (Sf).; conditions: Enterococcus faecalis, ATCC 10541; read-out: MIC; how it was run: as §1
[12] = test system: Pseudomonas aeruginosa; test: In vivo efficacy as ED50 against Pseudomonas aeruginosa HS-116 by oral administration in mice.; conditions: Pseudomonas aeruginosa, po; read-out: ED50
How it was run: (§2)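 Mice, 4 groups of 10, infected intraperitoneally with slightly more than the LD100 of the organism. A single oral dose was given immediately after infection, with four doses (one per group) chosen from in vitro activity. Survival was scored after one week. ED50 (total dose, mg/kg, protecting 50%) was interpolated among group survival rates.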

[13] = test system: Escherichia coli; test: In vivo efficacy as ED50 against Escherichia coli HM-42 by oral administration in mice.; conditions: Escherichia coli, po; read-out: ED50; how it was run: as §2
[14] = test system: Staphylococcus aureus; test: In vivo efficacy as ED50 against Staphylococcus aureus HS-93 by oral administration in mice.; conditions: Staphylococcus aureus, po; read-out: ED50; how it was run: as §2

| SMILES | MIC [1] [µg/mL] | MIC [2] [µg/mL] | MIC [3] [µg/mL] | MIC [4] [µg/mL] | MIC [5] [µg/mL] | MIC [6] [µg/mL] | MIC [7] [µg/mL] | MIC [8] [µg/mL] | MIC [9] [µg/mL] | MIC [10] [µg/mL] | MIC [11] [µg/mL] | ED50 [12] [mg/kg] | ED50 [13] [mg/kg] | ED50 [14] [mg/kg] |
| --- | --- | --- | --- | --- | --- | --- | --- | --- | --- | --- | --- | --- | --- | --- |
| C[C@H]1COc2c(N3CC(C)(N(C)C)C3)c(F)cc3c(=O)c(C(=O)O)cn1c23 | 4 (≈ 10.7 µM) | 0.12 (≈ 0.32 µM) | 0.5 (≈ 1.33 µM) | 0.25 (≈ 0.666 µM) | 0.12 (≈ 0.32 µM) | 0.06 (≈ 0.16 µM) | 0.5 (≈ 1.33 µM) | 0.12 (≈ 0.32 µM) | 0.25 (≈ 0.666 µM) | 0.5 (≈ 1.33 µM) | 2 (≈ 5.33 µM) | – | – | – |
| C[C@H]1[C@@H](N)CN1c1c(F)cc2c(=O)c(C(=O)O)cn(C3CC3)c2c1F | 2 (≈ 5.73 µM) | 1 (≈ 2.86 µM) | 0.25 (≈ 0.716 µM) | 0.25 (≈ 0.716 µM) | 0.25 (≈ 0.716 µM) | 0.25 (≈ 0.716 µM) | 0.25 (≈ 0.716 µM) | 0.25 (≈ 0.716 µM) | 0.25 (≈ 0.716 µM) | 1 (≈ 2.86 µM) | 2 (≈ 5.73 µM) | – | – | – |
| CC1C(N)CN1c1cc2c(cc1F)c(=O)c(C(=O)O)cn2C1CC1 (stereo unspecified) | – | – | 0.03 (≈ 0.0905 µM) | – | 0.03 (≈ 0.0905 µM) | 0.03 (≈ 0.0905 µM) | 0.06 (≈ 0.181 µM) | 0.015 (≈ 0.0453 µM) | 0.03 (≈ 0.0905 µM) | 0.06 (≈ 0.181 µM) | – | 108 | 3.5 | 22.3 |
| C[C@H]1COc2c(N3CC(N(C)C)C3)c(F)cc3c(=O)c(C(=O)O)cn1c23 | 4 (≈ 11.1 µM) | 0.12 (≈ 0.332 µM) | 0.06 (≈ 0.166 µM) | 0.12 (≈ 0.332 µM) | 0.015 (≈ 0.0415 µM) | 0.015 (≈ 0.0415 µM) | 0.06 (≈ 0.166 µM) | 0.06 (≈ 0.166 µM) | 0.12 (≈ 0.332 µM) | 0.25 (≈ 0.692 µM) | 2 (≈ 5.53 µM) | – | – | – |
| CC1C(N)CN1c1cc2c(cc1F)c(=O)c(C(=O)O)cn2-c1ccc(F)cc1F (stereo unspecified) | 2 (≈ 4.96 µM) | – | – | – | – | 0.03 (≈ 0.0744 µM) | – | 0.06 (≈ 0.149 µM) | – | 0.5 (≈ 1.24 µM) | 1 (≈ 2.48 µM) | 78 | 6 | 8.1 |
| CC1C(N)CN1c1c(F)cc2c(=O)c(C(=O)O)cn(-c3ccc(F)cc3)c2c1F (stereo unspecified) | 2 (≈ 4.96 µM) | – | – | – | – | – | – | 0.12 (≈ 0.298 µM) | – | 0.5 (≈ 1.24 µM) | 2 (≈ 4.96 µM) | 55 | 2.5 | 5.7 |
| C[C@@H]1[C@@H](N)CN1c1c(F)c(N)c2c(=O)c(C(=O)O)cn(-c3ccc(F)cc3F)c2c1F | 0.5 (≈ 1.15 µM) | 0.12 (≈ 0.275 µM) | 0.12 (≈ 0.275 µM) | 0.06 (≈ 0.137 µM) | 0.25 (≈ 0.573 µM) | 0.03 (≈ 0.0687 µM) | 0.12 (≈ 0.275 µM) | 0.03 (≈ 0.0687 µM) | 0.12 (≈ 0.275 µM) | 0.5 (≈ 1.15 µM) | 0.12 (≈ 0.275 µM) | – | – | – |
| CC1C(N)CN1c1nc2c(cc1F)c(=O)c(C(=O)O)cn2-c1ccc(F)cc1F (stereo unspecified) | 1 (≈ 2.47 µM) | – | – | – | 0.06 (≈ 0.148 µM) | 0.06 (≈ 0.148 µM) | – | 0.12 (≈ 0.297 µM) | – | 1 (≈ 2.47 µM) | 1 (≈ 2.47 µM) | 140 | 3.3 | 8.9 |
| Cc1c(F)c(N2C[C@H](N)[C@H]2C)nc2c1c(=O)c(C(=O)O)cn2-c1ccc(F)cc1F | 0.5 (≈ 1.2 µM) | 0.06 (≈ 0.143 µM) | 0.12 (≈ 0.287 µM) | 0.06 (≈ 0.143 µM) | 0.12 (≈ 0.287 µM) | 0.015 (≈ 0.0359 µM) | 0.06 (≈ 0.143 µM) | 0.06 (≈ 0.143 µM) | 0.25 (≈ 0.598 µM) | 1 (≈ 2.39 µM) | 0.25 (≈ 0.598 µM) | – | – | – |
| Cc1c(F)c(N2C[C@H](N)[C@H]2C)nc2c1c(=O)c(C(=O)O)cn2C1CC1 | 0.5 (≈ 1.44 µM) | 0.12 (≈ 0.346 µM) | 0.12 (≈ 0.346 µM) | 0.12 (≈ 0.346 µM) | 0.12 (≈ 0.346 µM) | 0.25 (≈ 0.722 µM) | 0.25 (≈ 0.722 µM) | 0.12 (≈ 0.346 µM) | 0.12 (≈ 0.346 µM) | 0.25 (≈ 0.722 µM) | 0.12 (≈ 0.346 µM) | – | – | – |
| CC1C(N)CN1c1nc2c(cc1F)c(=O)c(C(=O)O)cn2C1CC1 (stereo unspecified) | 0.5 (≈ 1.5 µM) | – | 0.03 (≈ 0.0903 µM) | – | 0.03 (≈ 0.0903 µM) | 0.03 (≈ 0.0903 µM) | 0.06 (≈ 0.181 µM) | 0.03 (≈ 0.0903 µM) | 0.03 (≈ 0.0903 µM) | 0.06 (≈ 0.181 µM) | – | 95 | 3.5 | 13.8 |
